In ChEMBL document CHEMBL1144466, “Mutant prevention concentrations of fluoroquinolones for Enterobacteriaceae expressing the plasmid-carried quinolone resistance determinant qnrA1” (2007):
≈ marks a conversion by molar mass, not a printed value.

Tests used:
Klebsiella pneumoniae [1] = experiment: Antimicrobial activity against Klebsiella pneumoniae C2 GyrA Ser83Phe/ParC mutant expressing porins by microdilution method; assay type: functional
How it was run: (§1)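 Mutants were selected on Mueller-Hinton agar containing ciprofloxacin or moxifloxacin, with colonies allowed to grow for up to 96 h. Colonies recovered one concentration step below the MPC were tested for ciprofloxacin MIC (μg/ml) by microdilution.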

Escherichia coli [2] = experiment: Antimicrobial activity against Escherichia coli J53/p1132 negative expressing porins by microdilution method; assay type: functional
How it was run: (§2)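 Microdilution MICs (μg/ml) of ciprofloxacin, levofloxacin or moxifloxacin against Enterobacteriaceae strains differing in qnrA1 carriage: qnrA1 cloned in pACYC184 in E. coli DH10B, natural qnrA1 plasmids transferred to E. coli J53, clinical K. pneumoniae, and qnrA1-negative isogenic controls.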

Escherichia coli [3] = experiment: Antimicrobial activity against qnrA1 expressing Escherichia coli J53/p1960 GyrA/ParC mutant expressing porins by microdilution method; assay type: functional
Klebsiella pneumoniae [4] = experiment: Antimicrobial activity against qnrA1 expressing Klebsiella pneumoniae 1132 GyrA/ParC mutant expressing porins by microdilution method; assay type: functional
Klebsiella pneumoniae [5] = experiment: Antimicrobial activity against Klebsiella pneumoniae C2 GyrA Ser83Phe mutant lacking porins by microdilution method; conditions: for MIC: Klebsiella pneumoniae, C2
Klebsiella pneumoniae [6] = experiment: Antimicrobial activity against Klebsiella pneumoniae C2/pMG252 GyrA Ser83Phe mutant expressing porins by microdilution method; assay type: functional; conditions: for MIC: Klebsiella pneumoniae, C2
Escherichia coli [7] = experiment: Antimicrobial activity against Escherichia coli J53 GyrA/ParC mutant expressing porins by microdilution method; assay type: functional
Klebsiella pneumoniae [8] = experiment: Antimicrobial activity against qnrA1 expressing Klebsiella pneumoniae 1960 GyrA Ser83Phe/ParC mutant expressing porins by microdilution method; assay type: functional; how it was run: as §1
Klebsiella pneumoniae [9] = experiment: Antimicrobial activity against qnrA1 expressing Klebsiella pneumoniae N5 expressing porins by microdilution method; assay type: functional; conditions: for MIC: Klebsiella pneumoniae, N5; how it was run: as §2
Escherichia coli [10] = experiment: Antimicrobial activity against Escherichia coli DH10B/pACYC184 expressing porins by microdilution method; assay type: functional; conditions: for MIC: Escherichia coli, DH10B; how it was run: as §2
Klebsiella pneumoniae [11] = experiment: Antimicrobial activity against qnrA1 expressing Klebsiella pneumoniae1960 GyrA Ser83Phe mutant expressing porins by microdilution method; assay type: functional; conditions: for MIC: Klebsiella pneumoniae
Klebsiella pneumoniae [12] = experiment: Antimicrobial activity against qnrA1 expressing Klebsiella pneumoniae N5 GyrA/ParC mutant expressing porins by microdilution method; assay type: functional
Escherichia coli [13] = experiment: Antimicrobial activity against qnrA1 expressing Escherichia coli J53/p1960 expressing porins by microdilution method; assay type: functional; conditions: for MIC: Escherichia coli, J53; how it was run: as §2
Escherichia coli [14] = experiment: Antimicrobial activity against qnrA1 expressing Escherichia coli DH10B expressing porins by microdilution method; assay type: functional; conditions: for MIC: Escherichia coli, DH10B; how it was run: as §2
Escherichia coli [15] = experiment: Antimicrobial activity against qnrA1 expressing Escherichia coli J53/pMG252 expressing porins by microdilution method; assay type: functional; conditions: for MIC: Escherichia coli, J53; how it was run: as §2
Escherichia coli [16] = experiment: Antimicrobial activity against Escherichia coli J53 expressing porins by microdilution method; assay type: functional; how it was run: as §2
Klebsiella pneumoniae [17] = experiment: Antimicrobial activity against qnrA1 expressing Klebsiella pneumoniae UAB1 GyrA/ParC mutant expressing porins by microdilution method; assay type: functional
Escherichia coli [18] = experiment: Antimicrobial activity against qnrA1 expressing Escherichia coli DH10B GyrA/ParC mutant expressing porins by microdilution method; assay type: functional
Escherichia coli [19] = experiment: Antimicrobial activity against Escherichia coli DH10B expressing porins by microdilution method; assay type: functional; conditions: for MIC: Escherichia coli, DH10B; how it was run: as §2
Escherichia coli [20] = experiment: Antimicrobial activity against Escherichia coli J53/p1132 negative GyrA/ParC mutant expressing porins by microdilution method; assay type: functional
Klebsiella pneumoniae [21] = experiment: Antimicrobial activity against Klebsiella pneumoniae C2/pMG252 GyrA Ser83Phe/ParC mutant expressing porins by microdilution method; assay type: functional; how it was run: as §1
Klebsiella pneumoniae [22] = experiment: Antimicrobial activity against qnrA1 expressing Klebsiella pneumoniae 1132 expressing porins by microdilution method; assay type: functional; conditions: for MIC: Klebsiella pneumoniae; how it was run: as §2
Escherichia coli [23] = experiment: Antimicrobial activity against qnrA1 expressing Escherichia coli J53/pN5 expressing porins by microdilution method; assay type: functional; conditions: for MIC: Escherichia coli, J53; how it was run: as §2
Klebsiella pneumoniae [24] = experiment: Antimicrobial activity against qnrA1 expressing Klebsiella pneumoniae UAB1 expressing porins by microdilution method; assay type: functional; conditions: for MIC: Klebsiella pneumoniae, UAB1
Escherichia coli [25] = experiment: Antimicrobial activity against qnrA1 expressing Escherichia coli J53/pMG252 GyrA/ParC mutant expressing porins by microdilution method; assay type: functional
Escherichia coli [26] = experiment: Antimicrobial activity against qnrA1 expressing Escherichia coli J53/pN5 GyrA/ParC mutant expressing porins by microdilution method; assay type: functional
How it was run: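 Broth microdilution MIC, in μg/ml, with ciprofloxacin, levofloxacin or moxifloxacin against the E. coli J53 transconjugant carrying qnrA1.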

SMILES | MIC (Klebsiella pneumoniae [1]) [µg/mL] | MPC (Escherichia coli [2]) [µg/mL] | MIC (Klebsiella pneumoniae [4]) [µg/mL] | MPC (Klebsiella pneumoniae [5]) [µg/mL] | MIC (Klebsiella pneumoniae [5]) [µg/mL] | MIC (Klebsiella pneumoniae [6]) [µg/mL] | MIC (Klebsiella pneumoniae [8]) [µg/mL] | MPC (Klebsiella pneumoniae [9]) [µg/mL] | MPC (Escherichia coli [10]) [µg/mL] | MIC (Klebsiella pneumoniae [11]) [µg/mL] | MIC (Klebsiella pneumoniae [12]) [µg/mL] | MPC (Escherichia coli [13]) [µg/mL] | MPC (Escherichia coli [14]) [µg/mL] | MPC (Escherichia coli [15]) [µg/mL] | MPC (Escherichia coli [16]) [µg/mL] | MIC (Klebsiella pneumoniae [17]) [µg/mL] | MPC (Escherichia coli [19]) [µg/mL] | MIC (Klebsiella pneumoniae [21]) [µg/mL] | MPC (Klebsiella pneumoniae [22]) [µg/mL] | MIC (Klebsiella pneumoniae [22]) [µg/mL] | further results
COc1c(N2C[C@@H]3CCCN[C@@H]3C2)c(F)cc2c(=O)c(C(=O)O)cn(C3CC3)c12 [MOXIFLOXACIN] | 2 (≈ 4.98 µM) | 0.25 | 16 (≈ 39.9 µM) | 4 | 0.125 (≈ 0.311 µM) | 1 (≈ 2.49 µM) | 16 (≈ 39.9 µM) | 16 | 0.06 | 2 (≈ 4.98 µM) | 4 (≈ 9.96 µM) | 4 | 2 | 4 | 0.125 | 32 (≈ 79.7 µM) | 0.06 | 32 (≈ 79.7 µM) | 32 | 8 (≈ 19.9 µM) | MIC (Escherichia coli [2]; Escherichia coli, J53): 0.015 µg/mL (≈ 0.0374 µM); MIC (Escherichia coli [3]): 4 µg/mL (≈ 9.96 µM); MIC (Escherichia coli [7]): 0.5 µg/mL (≈ 1.25 µM); MIC (Klebsiella pneumoniae [9]): 0.5 µg/mL (≈ 1.25 µM); MIC (Escherichia coli [10]): 0.002 µg/mL (≈ 0.00498 µM); MIC (Escherichia coli [13]): 0.125 µg/mL (≈ 0.311 µM); MIC (Escherichia coli [14]): 0.125 µg/mL (≈ 0.311 µM); MIC (Escherichia coli [15]): 0.5 µg/mL (≈ 1.25 µM); MIC (Escherichia coli [16]; Escherichia coli, J53): 0.015 µg/mL (≈ 0.0374 µM); MIC (Escherichia coli [18]): 0.5 µg/mL (≈ 1.25 µM); MIC (Escherichia coli [19]): 0.002 µg/mL (≈ 0.00498 µM); MIC (Escherichia coli [20]): 0.25 µg/mL (≈ 0.623 µM); MPC (Escherichia coli [23]): 4 µg/mL; MIC (Escherichia coli [23]): 0.125 µg/mL (≈ 0.311 µM); MPC (Klebsiella pneumoniae [24]): 32 µg/mL; MIC (Klebsiella pneumoniae [24]): 4 µg/mL (≈ 9.96 µM)
O=C(O)c1cn(C2CC2)c2cc(N3CCNCC3)c(F)cc2c1=O [CIPROFLOXACIN] | 4 (≈ 12.1 µM) | 0.06 | 16 (≈ 48.3 µM) | 8 | 0.25 (≈ 0.754 µM) | 2 (≈ 6.04 µM) | 32 (≈ 96.6 µM) | 4 | 0.015 | 1 (≈ 3.02 µM) | 8 (≈ 24.1 µM) | 4 | 2 | 4 | 0.06 | 16 (≈ 48.3 µM) | 0.015 | 64 (≈ 193 µM) | 32 | 4 (≈ 12.1 µM) | MPC (Klebsiella pneumoniae [6]): 128 µg/mL; MIC (Klebsiella pneumoniae [9]): 0.25 µg/mL (≈ 0.754 µM); MPC (Klebsiella pneumoniae [11]): 64 µg/mL; MPC (Escherichia coli [23]): 4 µg/mL; MPC (Klebsiella pneumoniae [24]): 16 µg/mL; MIC (Klebsiella pneumoniae [24]): 2 µg/mL (≈ 6.04 µM)
C[C@H]1COc2c(N3CCN(C)CC3)c(F)cc3c(=O)c(C(=O)O)cn1c23.C[C@H]1COc2c(N3CCN(C)CC3)c(F)cc3c(=O)c(C(=O)O)cn1c23.O [LEVOFLOXACIN] | 8 | 0.06 | 16 | 8 | 0.25 | 2 | 64 | 4 | 0.015 | 2 | 8 | 4 | 2 | 4 | 0.06 | 16 | 0.015 | 64 | 32 | 4 | MIC (Escherichia coli [25]): 2 µg/mL; MIC (Escherichia coli [26]): 4 µg/mL; MIC (Escherichia coli [3]): 2 µg/mL; MPC (Klebsiella pneumoniae [6]): 128 µg/mL; MIC (Escherichia coli [10]): 0.004 µg/mL; MPC (Klebsiella pneumoniae [11]): 64 µg/mL; MIC (Escherichia coli [13]): 0.125 µg/mL; MIC (Escherichia coli [14]): 0.125 µg/mL; MIC (Escherichia coli [15]): 0.25 µg/mL; MIC (Escherichia coli [19]): 0.004 µg/mL; MPC (Escherichia coli [23]): 4 µg/mL; MIC (Escherichia coli [23]): 0.125 µg/mL; MPC (Klebsiella pneumoniae [24]): 16 µg/mL; MIC (Klebsiella pneumoniae [24]): 2 µg/mL
